What all share (type): functional, cell-based
Assay [1] relates to A549. The assay can be described thus: Cytotoxicity against human A549 cells after 48 hrs. The note with it: A549, 48 h. Summed up: (§1)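 Cells from the Shanghai Cell Bank were kept in RPMI1640 with 15% hormone-free heat-inactivated FBS, 2 mM glutamine, 100 U/mL penicillin G and 100 µg/mL streptomycin. Seeding was 5 × 10^4 cells/mL for K562 and 4 × 10^4 cells/mL for A549 and HepG2. Cells were exposed to compound for 48 h, and viability was read by CCK-8 at 450 and 650 nm. IC50 values come from triplicate experiments.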

Assay [2] has as its system HepG2. The assay can be described thus: Cytotoxicity against human HepG2 cells after 48 hrs. To be noted: HepG2, 48 h. Summed up: as §1
The test system of assay [3] is K562. The assay can be described thus: Cytotoxicity against human K562 cells after 48 hrs. The note with it: K562, 48 h. Summed up:
as §1

Structures are written as SMILES.

The record followed here is ChEMBL document CHEMBL1154242, “ent-Kaurane and cembrane diterpenoids from Isodon sculponeatus and their cytotoxicity” (J Nat Prod, 2009).

As to `C=C1C(=O)O[C@H]2/C=C(\C)C[C@@H]3C=C(CC/C=C(\C)CC[C@H]12)C(=O)O3`, the IC50 in assay [1] came out at 1960 nM; in assay [2], 1400 nM; in assay [3], 1250 nM.

Consider `C=C1C(=O)O[C@H]2/C=C(\C)C[C@@H]3C=C(CC[C@@H](OO)C(=C)CC[C@H]12)C(=O)O3`, for which the figures for the IC50 in assay [1], in assay [2] and in assay [3] were 4180 nM, 3110 nM and 4300 nM, respectively.

For the compound `C=C1C(=O)O[C@H]2/C=C(\C)C[C@@H]3C=C(C/C=C/[C@@](C)(OO)CC[C@H]12)C(=O)O3`, the IC50 in assay [1] amounted to 1550 nM; in assay [2], 900 nM; in assay [3], 1200 nM.

For the compound `C=C1[C@@H]2C[C@@H](O)[C@@H]3[C@](C2)(C(=O)O[C@H]2C[C@H](O)C(C)(C)[C@H]4[C@H](O)OC(=O)[C@@]243)[C@@H]1O` [EMEMOGIN], the IC50 in assay [1], in assay [2] and in assay [3] was greater than 10000 nM throughout.

Regarding `C=C1C(=O)[C@]23C[C@H]1CC[C@H]2[C@@]12CO[C@@H](O)[C@@H]1C(C)(C)[C@@H](O)C[C@@H]2OC3=O` [ENEMIN], the IC50 is greater than 10000 nM in assay [1], 2020 nM in assay [2] and 1620 nM in assay [3].

`C=C1[C@@H](O)[C@]23[C@H](O)[C@H]1CC[C@H]2[C@@]12CO[C@@]3(O)[C@@H](O)[C@@H]1C(C)(C)CC[C@@H]2O` [ENMENOL]: the IC50 in assay [1], in assay [2] and in assay [3] was greater than 10000 nM in each case.

As for `C=C1C(=O)[C@]23C[C@H]1C[C@H](O)[C@H]2[C@@]12CO[C@@H](O)[C@@H]1C(C)(C)CC[C@@H]2OC3=O` [EPINODOSIN], the results for the IC50 in assay [1], in assay [2] and in assay [3] were 2100 nM, 1620 nM and 560 nM, respectively.

As for `CC1(C)CC[C@@H]2OC(=O)[C@@]34C[C@@H](C[C@H](O)[C@H]3[C@]23CO[C@@H](O)[C@H]13)[C@@H](CO)C4=O` [MAOYECRYSTAL D], the 50% inhibitory concentration (IC50) in assay [1], in assay [2] and in assay [3] was greater than 10000 nM each time.

Take `C=C1[C@@H]2C[C@@H](O)[C@H]3[C@@]45CO[C@@](O)([C@@H](O)[C@@H]4C(C)(C)CC[C@@H]5O)[C@]3(C2)[C@@H]1O` [NERVOSANIN B]: the IC50 in assay [1], in assay [2] and in assay [3] was greater than 10000 nM throughout.

Turning to `C=C1C(=O)[C@]23C[C@H]1C[C@@H](O)[C@H]2[C@@]12CO[C@@H](O)[C@@H]1C(C)(C)CC[C@@H]2OC3=O` [NODOSIN], the IC50 in assay [1] is greater than 10000 nM; in assay [2], 1920 nM; in assay [3], 540 nM.

Consider `C=C1C(=O)[C@]23C[C@H]1C[C@@H](O)[C@H]2[C@]12CO[C@@H]4OC[C@](C)(CC[C@@H]1OC3=O)[C@@H]42` [SCULPONEATIN A], for which the values for the IC50 in assay [1], in assay [2] and in assay [3] were 1900 nM, 1770 nM and 1620 nM, respectively.

In the case of `C=C1[C@@H]2C[C@@H](O)[C@@H]3[C@](C2)(C(=O)O[C@H]2CC[C@@]4(C)CO[C@H]5OC[C@]23[C@H]54)[C@@H]1O` [SCULPONEATIN B], the IC50 in assay [1], in assay [2] and in assay [3] was greater than 10000 nM in each case.

With `C=C1C(=O)[C@]23C[C@H]1C[C@@H](O)[C@H]2[C@@]1(COC3=O)[C@@H]2[C@H]3OC[C@]2(C)CC[C@H]1O3` [SCULPONEATIN C], the IC50 in assay [1] amounted to 2730 nM; in assay [2] it was 680 nM; in assay [3], 780 nM.

On to `C=C1[C@@H]2C[C@H](O)[C@@H]3[C@](C2)(C(=O)OC2O[C@H](O)[C@@H]4[C@@](C)(CO)CC[C@H](O)[C@]243)[C@@H]1O` (some centres undefined) [SCULPONEATIN D], for which the IC50 in assay [1], in assay [2] and in assay [3] was greater than 10000 nM throughout.

Consider `C[C@]12CC[C@@H]3OC(=O)[C@@]45C[C@@H](C[C@@H](O)[C@H]4[C@]34CO[C@H](OC1)[C@H]24)[C@@]1(CCC2=C(O1)[C@]13C[C@H]2C[C@@H](O)[C@H]1[C@]12CO[C@@H]4OC[C@](C)(CC[C@@H]1OC3=O)[C@@H]42)C5=O` [SCULPONIN D], for which the IC50 in assay [1] was 1000 nM; in assay [2] it was 1120 nM; in assay [3] it was 1500 nM.

On to `CC1(C)[C@H]2[C@H](O)OC[C@@]23[C@H](C[C@@H]1O)OC(=O)[C@@]12C[C@@H](C[C@@H](O)[C@H]13)[C@@]1(CCC3=C(O1)[C@]14C[C@H]3C[C@@H](O)[C@H]1[C@]13CO[C@@H]5OC[C@](C)(CC[C@@H]1OC4=O)[C@@H]53)C2=O` [SCULPONIN E], for which the IC50 worked out at 1850 nM in assay [1], 1620 nM in assay [2] and 2000 nM in assay [3].

As for `C=C1[C@@H]2C[C@H](O)[C@@H]3[C@](C2)(C(=O)O[C@H]2C[C@H](O)C(C)(C)[C@H]4[C@H](O)OC[C@@]243)[C@@H]1OC(C)=O` [SCULPONIN F], the IC50 in assay [1], in assay [2] and in assay [3] was greater than 10000 nM each time.

On to `C=C1C(=O)[C@]23C[C@H]1C[C@@H](O)[C@H]2[C@]12CO[C@H]4O[C@@H](O)[C@](C)(CC[C@@H]1OC3=O)[C@@H]42` [SCULPONIN G], for which the IC50 in assay [1], in assay [2] and in assay [3] was greater than 10000 nM throughout.

In the case of `C=C1C(=O)[C@]23C[C@H]1C[C@@H](O)[C@H]2[C@]12CO[C@@H]4O[C@H](O)[C@](C)(CC[C@@H]1OC3=O)[C@@H]42` [SCULPONIN H], the IC50 in assay [1], in assay [2] and in assay [3] was greater than 10000 nM throughout.

Take `C=C1[C@@H]2C[C@@H](O)[C@@H]3[C@](C2)(C(=O)O[C@H]2CC[C@@]4(C)[C@H](O)O[C@H]5OC[C@]23[C@H]54)[C@@H]1O` [SCULPONIN I]: the IC50 in assay [1], in assay [2] and in assay [3] was greater than 10000 nM each time.

Regarding `C=C1[C@@H]2C[C@@H](O)[C@@H]3[C@](C2)(C(=O)O[C@H]2CC[C@]4(C)[C@H]5[C@H](OC[C@@]253)O[C@@H]4O)[C@@H]1O` [SCULPONIN J], the IC50 in assay [1], in assay [2] and in assay [3] was greater than 10000 nM throughout.

Regarding `C=C1C(O)[C@]23C[C@H]1C[C@H](O)[C@H]2[C@]12CCC[C@@](C)(CO)[C@H]1[C@H](O)[C@]3(O)OC2` (some centres undefined) [SCULPONIN K], the IC50 in assay [1], in assay [2] and in assay [3] was greater than 10000 nM throughout.

For the compound `C=C1[C@@H]2CC(=O)[C@H]3[C@]45C=CC[C@@](C)(CO)[C@H]4[C@H](O)[C@](O)(OC5)[C@]3(C2)[C@@H]1O` [SCULPONIN L], the IC50 in assay [1], in assay [2] and in assay [3] was greater than 10000 nM each time.

As a reminder, the IC50 is the concentration that inhibits the measured activity by half.
